Assay outcomes from PubChem.
NR1D1 modulator: modulators of Rev-erb alpha DNA binding, primary screen, biochemical, FITC-DNA, fluorescence polarization, uHTS. activity, % at 10 µM. Rev-erbα–FITC-DNA binding, 90 min. hit rate 0.79% among 370,000. Nuclear receptor subfamily 1 group D member 1 (Homo sapiens), P20393;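 active = activity above about 14%, limit read from the data; passing the limit was not always enough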;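 note: 0% = DMSO wells with 35 nM protein and 100% = DMSO wells with 750 nM protein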
NR2E3 ag-1: NR2E3 agonists in two-hybrid cells, primary screen, cell-based, luminescence, CHO-S, Gal4-NCOR/VP16-NR2E3; Photoreceptor-specific nuclear receptor (Homo sapiens), Q9Y5X4; luciferase; inhibition of corepressor binding, % at 3.98 µM; hit rate 0.35% among 360,000; AID 602229, 2012;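 active = inhibition above the mean of all tested compounds plus 3 SD, cut at about 70% in these data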;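 note: 0% = DMSO with NR2E3 transfected cells and 100% = cells lacking NR2E3 construct; higher means lower luciferase signal from less NR2E3 corepressor binding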
Target sequence (Q9Y5X4 whole entry, looked up, the tested form may be a part): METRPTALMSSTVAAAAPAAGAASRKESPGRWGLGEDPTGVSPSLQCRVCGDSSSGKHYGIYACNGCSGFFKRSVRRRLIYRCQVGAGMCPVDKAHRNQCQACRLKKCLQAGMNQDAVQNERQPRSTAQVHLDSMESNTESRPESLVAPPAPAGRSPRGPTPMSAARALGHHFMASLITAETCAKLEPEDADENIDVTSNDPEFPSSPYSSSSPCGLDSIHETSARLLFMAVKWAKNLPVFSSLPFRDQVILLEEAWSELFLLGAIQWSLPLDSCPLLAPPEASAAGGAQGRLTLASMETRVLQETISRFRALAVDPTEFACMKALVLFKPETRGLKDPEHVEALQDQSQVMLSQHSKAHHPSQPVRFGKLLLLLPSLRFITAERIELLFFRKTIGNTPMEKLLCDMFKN
PG9 binder: binders of HIV-1 gp120 antibody PG9, primary screen, biochemical, TR-FRET | HIV-1 gp120 / PG9 antibody interaction | TR-FRET gp120-PG9 antibody binding | inhibition, % at 6.7 µM | hit rate 0.43% among 360,000 | AID 624416, 2012; in the data active = inhibition above about 8.5%
NR2E3 ag-2: inhibitors of NR2E3-RetCOR corepressor binding, primary screen, NR2E3 agonist project, biochemical, TR-FRET, GST-NR2E3, biotin-RetCOR; Photoreceptor-specific nuclear receptor (Homo sapiens), Q9Y5X4; 1536-well; inhibition of corepressor binding, % at 4.78 µM; hit rate 0.12% among 320,000;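 active = percent inhibition above the cutoff of mean plus 3 SD of all tested compounds, set per screening campaign, cut at about 20% in these data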;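 note: 0% = DMSO wells and 100% = biotin wells as full block of FRET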
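Material: NR2E3–RetCOR corepressor complex | Quantity: 1.35 nM GST-tagged NR2E3 final | Schedule: 5 h at 4 °C | Replication: Singlicate compound wells | Reagent: RetCOR corepressor, biotinylated, 7 nM | Controls: Biotin wells as high control, 0.6% DMSO wells as low control | Signal: TR-FRET, Eu(K)-anti-GST donor, streptavidin-D2 acceptor, ex 340, em 617/671 nm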
NR2E3 ag conf: NR2E3 agonist confirmation in cells, cell-based, luminescence, CHO-S two-hybrid; shares compounds with NR2E3 ag-1; CHO-S mammalian two-hybrid NR2E3-NCOR, luciferase luminescence; inhibition, % at 3.98 µM; hit rate 51% among 2,300;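 active = average inhibition above a cutoff equal to the mean inhibition of all tested compounds plus one SD, cut at about 70% in these data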;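 note: 0% = DMSO in NR2E3 cells and 100% = DMSO in cells lacking NR2E3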
VP16 counter: GAL4-VP16 reporter modulators, confirmation, counter-screen for NR2E3 agonist project, cell-based, luminescence, CHO-S, high throughput | shares compounds with NR2E3 ag-1 | CHO-S GAL4-VP16 luciferase reporter | inhibition, % at 3.98 µM | hit rate 29% among 2,300;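 active = mean inhibition above a cutoff equal to the average over all tested compounds plus one standard deviation, cut at about 70% in these data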;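 note: luciferase from a UAS reporter driven by GAL4-VP16 transactivation; 0% = DMSO with VP16-transfected cells and 100% = DMSO with cells lacking VP16; higher means less reporter light so more repression of VP16 activity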
* marks the source's active call; other numbers are inactive results; x = no result given. Rows were chosen to be rich in hits. Some 1.4% of all compounds tested hit in one or more screens of this group.

SMILES | NR1D1 modulator | NR2E3 ag-1 | PG9 binder | NR2E3 ag-2 | NR2E3 ag conf | VP16 counter
Cc1nn(C(C)(C)C)c(C)c1/C=N/OC(=O)Nc1ccc(Cl)cc1 | -3 | 97* | 1 | -1 | -3 | 91*
CC(=O)CSc1nc(N)c(C#N)c(-c2cccs2)c1C#N | 5 | -14 | 0 | 2 | x | x
O=C(c1ccccc1)C1CCN(c2ncnc3sccc23)CC1 | 3 | x | x | x | x | x
COC1=C(OC)C(=O)C(Sc2ccc3ccccc3c2)=CC1=O | 0 | 84* | -1 | x | 94* | 61
O=S(=O)(NC1CCCC1)c1ccc(S(=O)(=O)N2CCc3ccccc32)cc1 | -1 | 55 | 0 | 1 | 79* | 54
O=C(CCc1nc(-c2ccccc2F)no1)NCCc1cccc(F)c1 | 3 | x | x | x | x | x
CSc1ccccc1C(=O)Nc1nc2ccccc2[nH]1 | -2 | -64 | 0 | 6 | x | x
COc1cccc(-c2nc(CS(=O)(=O)CC(=O)Nc3ccccc3C)c(C)o2)c1 | 1 | -5 | 3 | 1 | x | x
O=C(Nc1nc(-c2ccccn2)cs1)Nc1ccc(F)cc1F | 1 | 70* | 0 | 0 | 36 | -20
COc1cnc(-c2ccccn2)nc1Oc1ccccc1 | 1 | 59 | 0 | 2 | 22 | -20
Cc1ccc2ccc3cccnc3c2n1 | 3 | 67 | 0 | 1 | 45 | 9
CCCCCNC(=O)C(c1cccc2ccccc12)n1c(=O)c(-c2ccccc2)nc2ccccc21 (stereo not drawn) | -4 | x | 0 | x | x | x
c1cnc2cc3c(cc2n1)C1CNCC3C1 | -9 | x | x | x | x | x
CC(C)c1ccc(/C=C(\c2nc3ccccc3[nH]2)S(=O)(=O)c2ccccc2)cc1 | -5 | 100* | -1 | -2 | 97* | 7
Cc1ccc(NC(=O)CN(C)C(=O)c2sc3cc(Cl)ccc3c2Cl)cc1 | 14 | -22 | 5 | 0 | x | x
Cc1cc(-n2c(C)cc(C(=O)CSc3[nH]c(=O)cc(C(F)(F)F)c3C#N)c2C)no1 | 2 | 98* | 0 | 4 | 99* | 89*
OC[C@@H]1CN(Cc2cccc3ccccc23)C[C@H](n2cnc3c(NCc4ccco4)ncnc32)O1 | -8 | 53 | -1 | x | 6 | 8
CN(C)S(=O)(=O)N1CCC(Oc2cccc(C(=O)NC3CCCCCC3)c2)CC1 | 0 | 91* | -2 | -3 | 60 | 54
CC(C)N(C)c1ncnc2c1ncn2[C@H]1CN(Cc2ccc(-c3ccccc3)cc2)C[C@@H](CO)O1 | -1 | 55 | 1 | x | 31 | 26
CSc1ccc(-c2nc(CSCC(=O)NCCCN3CCCC3=O)c(C)o2)cc1 | -1 | 32 | -1 | 1 | x | x
Cc1ccc(NC(=O)c2ccccc2NS(=O)(=O)c2ccc(F)cc2)cc1S(=O)(=O)N1CCCCC1 | 1 | 89* | -1 | 1 | 98* | 92*
CCNC(=O)OCCN1C(=O)CCC12CCC(c1ccc(Cl)cc1)CC2 (stereo not drawn) | 4 | x | x | x | x | x
Cc1ccc(S(=O)(=O)N2CCN(c3ncnc4sccc34)CC2)cc1 | 1 | 103* | 1 | 0 | 94* | 83*
COc1ccc(/C=C2\SC(=S)N(CCCC(=O)Nc3cccc(C(=O)O)c3)C2=O)cc1OC | 4 | 2 | -4 | -1 | x | x
COc1ccc(CNC(=S)N/N=C(\C)c2ccc(OC)cc2)cc1 | 3 | 51 | -1 | 1 | -14 | -12
SMILES | NR1D1 modulator | NR2E3 ag-1 | PG9 binder | NR2E3 ag-2 | NR2E3 ag conf | VP16 counter
Cc1ccc([C@@H]2CC=C(C(=O)O)[C@H](c3ccc(Br)cc3)N2S(=O)(=O)c2ccccc2C)cc1 | -5 | 64 | 0 | x | 16 | 3
O=C(COc1ccc(F)c(Cl)c1)N[C@H]1CCCN(CC2CC2)C1 | -8 | x | x | x | x | x
Cc1nc2cc(NCc3nc4ccccc4n3Cc3ccccc3)ccc2n1C | -19 | 59 | -2 | 1 | -109 | -122
COc1ccc(NC(=O)C(C)N2c3cccc4cccc(c34)S2(=O)=O)cc1OC (stereo not drawn) | 1 | 63 | 2 | 1 | 66 | 48
CN(C)S(=O)(=O)c1ccc(NC(=O)N2CCN(c3cccc(C(F)(F)F)c3)CC2)cc1 | 1 | 49 | -1 | 1 | 80* | 69
Cc1c(C(=O)N2CCCCC2)oc2ccc(S(=O)(=O)N3CC(C)CC(C)C3)cc12 (stereo not drawn) | x | 77* | x | -6 | 73* | 63
COc1cccc(-c2cc(-c3cccnc3)c(C#N)c(N)n2)c1 | -8 | -17 | -1 | -2 | x | x
Cn1cccc1/C=N\NC(=O)Cc1ccc(Br)c2ccccc12 | 4 | 48 | 0 | 3 | 28 | 54
CC(=O)c1c(C)[nH]c(C(=O)OCC(=O)c2ccc(Br)cc2)c1C | 2 | 57 | -1 | x | 86* | 56
O=[N+]([O-])c1cc(Cl)c(O)c2ncccc12 | 5 | 103* | 0 | x | 99* | 71*
Oc1ccc(CCNc2ncnc3ccc(Cl)cc23)cc1 | -4 | 91* | 1 | 1 | 93* | 87*
COC(=O)[C@]12C[C@H](CC(=O)N3CCN(C(=O)C4CC4)CC3)C(=O)N(Cc3ccc(Cl)cc3Cl)C1=C[C@H](COCc1ccccc1)O[C@@H]2C | 3 | x | x | x | x | x
COc1cc(/C=N/Nc2nc(Nc3ccccc3)nc(-n3nc(C)cc3C)n2)cc(OC)c1OC | 0 | 68 | -3 | -1 | -14 | -45
O=C(Nc1cccc(S(=O)(=O)N2CCCCC2)c1)c1ccccc1NS(=O)(=O)c1ccc(F)cc1 | 1 | 86* | -2 | -1 | 98* | 71*
Cn1c(=O)cc(OCCCC(=O)Nc2cc(Br)ccn2)c2ccccc21 | -6 | x | x | x | x | x
S=c1nc2ccccc2c2nc(-c3ccccc3)[nH]n12 | -8 | 83* | 4 | 1 | -56 | -63
CCc1ccc([C@H]2C(C(=O)O)=C[C@@H](CC3CCCC3)N2S(=O)(=O)c2ccc(C)cc2)cc1 | -3 | 57 | -2 | x | 7 | 3
COc1ccc(CCN(C)C(=O)c2cccc(S(=O)(=O)N3CCN(c4ccc(F)cc4)CC3)c2)cc1OC | 5 | 61 | -1 | x | 61 | 47
Nc1nc2ccccc2cc1C(=O)NCc1ccc(Cl)cc1Cl | x | 91* | x | x | 97* | 79*
N#CC1=C(N)NC(=S)C(C(N)=O)C1c1ccccc1F (stereo not drawn) | -2 | 11 | -1 | -2 | x | x
COC(=O)[C@]12C[C@H](CC(=O)NCc3cccs3)C(=O)N(Cc3cccc4ccccc34)C1=C[C@H](C(C)(C)C)O[C@@H]2C | 2 | x | x | x | x | x
CN(C)c1ccc(C=Cc2ccnc3ccccc23)cc1N | -3 | 52 | -2 | x | 24 | -1
CN(C)S(=O)(=O)N1CCC(Oc2ccc(C(=O)NC3Cc4ccccc4C3)cc2)CC1 | 1 | -33 | 0 | 1 | x | x
